Values after ≈ are worked out from the molar mass of the structure shown.
system: HCT-116; experiment: Antiproliferative activity against human HCT-116 cells assessed as cell growth at 1 uM measured after 3 days by [3H]-thymidine incorporation assay relative to control; type: functional; conditions: HCT-116, 72 h, time 3 day, read-out: Activity
Procedure, shortened: (§1)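 HCT116 and MDA-MB-231 cells from ATCC, seeded at 3000 cells/well, exposed to inhibitor for three days; 0.04 µCi 3H-thymidine added per well 5 h before harvest onto glass fibre filters, incorporation counted by scintillation and expressed relative to untreated controls. Triplicate wells, at least two independent experiments. Single-point screen at 1 µM; IC50 determined from varying concentrations.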

Row | Compound | growth at 1 µM
1 | CC(=O)c1cc2c(N)c(C(=O)Nc3cccc4cnccc34)sc2nc1C | 111%
2 | Cc1nc2sc(C(=O)Nc3cccc4cnccc34)c(N)c2cc1C(C)O (stereo not drawn) | 110%
3 | Nc1c(C(=O)Nc2ccccc2Cl)sc2nc3c(cc12)CN(Cc1ccccc1)CC3 | 99.4%
4 | Cc1nc2sc(C(=O)Nc3ccc4c(c3)OCCO4)c(N)c2cc1C(C)O (stereo not drawn) | 94.9%
5 | Nc1c(C(=O)Nc2ccncc2)sc2nc3c(cc12)C(=O)CCC3 | 110%
6 | CC(=O)c1cc2c(N)c(C(=O)Nc3cccc(Cl)c3)sc2nc1C | 101%
7 | Nc1c(C(=O)Nc2cccc3ncccc23)sc2nc3c(cc12)CN(Cc1ccccc1)CC3 | 104%
8 | COc1ccc(NC(=O)c2sc3nc4c(cc3c2N)CN(C)CC4)cc1 | 98.9%
9 | Nc1c(C(=O)Nc2cccc3cccnc23)sc2nc3c(cc12)C(=O)CCC3 | 101%
10 | COc1ccc(NC(=O)c2sc3nc4c(cc3c2N)COCC4)cc1 | 80.1%
11 | Cc1nc2sc(C(=O)Nc3cncc4ccccc34)c(N)c2cc1C(C)O (stereo not drawn) | 109%
12 | Nc1c(C(=O)Nc2cccc3c2OCCO3)sc2nc3c(cc12)C(=O)CCC3 | 18.6%
13 | CC(=O)c1cc2c(N)c(C(=O)Nc3ccncc3)sc2nc1C | 103%
14 | Cc1ccccc1NC(=O)c1sc2nc(C)c(C(C)O)cc2c1N (stereo not drawn) | 99.9%
15 | Nc1c(C(=O)Nc2ccnc3ccccc23)sc2nc3c(cc12)CN(Cc1ccccc1)CC3 | 82.8%
16 | Nc1c(C(=O)Nc2cccc3cnccc23)sc2nc3c(cc12)CN(Cc1ccccc1)CC3 | 110%
17 | Nc1c(C(=O)Nc2cccc3ccncc23)sc2nc3c(cc12)CN(Cc1ccccc1)CC3 | 103%
18 | Nc1c(C(=O)Nc2cccc3cnccc23)sc2nc3c(cc12)C(=O)CCC3 | 103%
19 | Nc1c(C(=O)Nc2ccc3c(c2)OCCO3)sc2nc3c(cc12)C(=O)CCC3 | 76.2%
20 | CC(=O)c1cc2c(N)c(C(=O)Nc3ccc4c(c3)OCCO4)sc2nc1C | 104%
21 | Nc1c(C(=O)Nc2ccnc3ccccc23)sc2nc3c(cc12)C(=O)CCC3 | 101%
22 | Nc1c(C(=O)Nc2cccc3c2OCCO3)sc2nc3c(cc12)CN(Cc1ccccc1)CC3 | 88.2%
23 | COc1cccc(NC(=O)c2sc3nc4c(cc3c2N)CN(Cc2ccccc2)CC4)c1C | 101%
24 | Nc1c(C(=O)Nc2cccc3ccccc23)sc2nc3c(cc12)COCC3 | 100%
25 | CC(=O)c1cc2c(N)c(C(=O)Nc3cccc4ncccc34)sc2nc1C | 93%
26 | Cc1nc2sc(C(=O)Nc3ccccc3)c(N)c2cc1C(C)O (stereo not drawn) | 95.3%
27 | Nc1c(C(=O)Nc2cccc3ccncc23)sc2nc3c(cc12)C(=O)CCC3 | 98.1%
28 | Cc1nc2sc(C(=O)Nc3cccc4ccncc34)c(N)c2cc1C(C)O (stereo not drawn) | 83.1%
29 | Cc1ccccc1NC(=O)c1sc2nc3c(cc2c1N)CN(C)CC3 | 101%
30 | CC(=O)c1cc2c(N)c(C(=O)Nc3cccc4cccnc34)sc2nc1C | 97%

system: MDA-MB-231; experiment: Antiproliferative activity against human MDA-MB-231 cells assessed as cell growth at 1 uM measured after 3 days by [3H]-thymidine incorporation assay relative to control; type: functional; conditions: MDA-MB-231, 72 h, time 3 day, read-out: Activity; procedure, shortened: as §1

Row | Compound | growth at 1 µM
31 | CC(=O)c1cc2c(N)c(C(=O)Nc3cccc4cnccc34)sc2nc1C | 99.8%
32 | Cc1nc2sc(C(=O)Nc3cccc4cnccc34)c(N)c2cc1C(C)O (stereo not drawn) | 102%
33 | Nc1c(C(=O)Nc2ccccc2Cl)sc2nc3c(cc12)CN(Cc1ccccc1)CC3 | 99.8%
34 | Cc1nc2sc(C(=O)Nc3ccc4c(c3)OCCO4)c(N)c2cc1C(C)O (stereo not drawn) | 105%
35 | Nc1c(C(=O)Nc2ccncc2)sc2nc3c(cc12)C(=O)CCC3 | 108%
36 | CC(=O)c1cc2c(N)c(C(=O)Nc3cccc(Cl)c3)sc2nc1C | 102%
37 | Nc1c(C(=O)Nc2cccc3ncccc23)sc2nc3c(cc12)CN(Cc1ccccc1)CC3 | 91.3%
38 | COc1ccc(NC(=O)c2sc3nc4c(cc3c2N)CN(C)CC4)cc1 | 90.3%
39 | Nc1c(C(=O)Nc2cccc3cccnc23)sc2nc3c(cc12)C(=O)CCC3 | 99.2%
40 | COc1ccc(NC(=O)c2sc3nc4c(cc3c2N)COCC4)cc1 | 83.9%
41 | Cc1nc2sc(C(=O)Nc3cncc4ccccc34)c(N)c2cc1C(C)O (stereo not drawn) | 106%
42 | Nc1c(C(=O)Nc2cccc3c2OCCO3)sc2nc3c(cc12)C(=O)CCC3 | 17.8%
43 | CC(=O)c1cc2c(N)c(C(=O)Nc3ccncc3)sc2nc1C | 97.2%
44 | Cc1ccccc1NC(=O)c1sc2nc(C)c(C(C)O)cc2c1N (stereo not drawn) | 97.9%
45 | Nc1c(C(=O)Nc2ccnc3ccccc23)sc2nc3c(cc12)CN(Cc1ccccc1)CC3 | 104%
46 | Nc1c(C(=O)Nc2cccc3cnccc23)sc2nc3c(cc12)CN(Cc1ccccc1)CC3 | 108%
47 | Nc1c(C(=O)Nc2cccc3ccncc23)sc2nc3c(cc12)CN(Cc1ccccc1)CC3 | 108%
48 | Nc1c(C(=O)Nc2cccc3cnccc23)sc2nc3c(cc12)C(=O)CCC3 | 107%
49 | Nc1c(C(=O)Nc2ccc3c(c2)OCCO3)sc2nc3c(cc12)C(=O)CCC3 | 102%
50 | CC(=O)c1cc2c(N)c(C(=O)Nc3ccc4c(c3)OCCO4)sc2nc1C | 103%
51 | Nc1c(C(=O)Nc2ccnc3ccccc23)sc2nc3c(cc12)C(=O)CCC3 | 107%
52 | Nc1c(C(=O)Nc2cccc3c2OCCO3)sc2nc3c(cc12)CN(Cc1ccccc1)CC3 | 89.3%
53 | COc1cccc(NC(=O)c2sc3nc4c(cc3c2N)CN(Cc2ccccc2)CC4)c1C | 106%
54 | Nc1c(C(=O)Nc2cccc3ccccc23)sc2nc3c(cc12)COCC3 | 78.3%
55 | CC(=O)c1cc2c(N)c(C(=O)Nc3cccc4ncccc34)sc2nc1C | 98.7%
56 | Cc1nc2sc(C(=O)Nc3ccccc3)c(N)c2cc1C(C)O (stereo not drawn) | 107%
57 | Nc1c(C(=O)Nc2cccc3ccncc23)sc2nc3c(cc12)C(=O)CCC3 | 115%
58 | Cc1nc2sc(C(=O)Nc3cccc4ccncc34)c(N)c2cc1C(C)O (stereo not drawn) | 94.6%
59 | Cc1ccccc1NC(=O)c1sc2nc3c(cc2c1N)CN(C)CC3 | 95.3%
60 | CC(=O)c1cc2c(N)c(C(=O)Nc3cccc4cccnc34)sc2nc1C | 86.7%

system: not listed separately; experiment: Thermodynamic solubility of compound in water measured after 15 mins RP-HPLC analysis; type: physicochemical; conditions: read-out: Therm_solubility

Row | Compound | solubility thermodynamic at 0.25 h
61 | Cc1nc2sc(C(=O)Nc3cccc4cnccc34)c(N)c2cc1C(C)O (stereo not drawn) | 7.55 µg/mL (≈ 19.9 µM)
62 | Nc1c(C(=O)Nc2ccccc2Cl)sc2nc3c(cc12)CN(Cc1ccccc1)CC3 | 1.06 µg/mL (≈ 2.36 µM)
63 | Cc1nc2sc(C(=O)Nc3ccc4c(c3)OCCO4)c(N)c2cc1C(C)O (stereo not drawn) | 0.27 µg/mL (≈ 0.7 µM)
64 | Nc1c(C(=O)Nc2ccncc2)sc2nc3c(cc12)C(=O)CCC3 | 1.54 µg/mL (≈ 4.55 µM)
65 | CC(=O)c1cc2c(N)c(C(=O)Nc3cccc(Cl)c3)sc2nc1C | 1.52 µg/mL (≈ 4.22 µM)
66 | Nc1c(C(=O)Nc2cccc3ncccc23)sc2nc3c(cc12)CN(Cc1ccccc1)CC3 | 0.62 µg/mL (≈ 1.33 µM)
67 | COc1ccc(NC(=O)c2sc3nc4c(cc3c2N)CN(C)CC4)cc1 | 2.17 µg/mL (≈ 5.89 µM)
68 | Nc1c(C(=O)Nc2cccc3cccnc23)sc2nc3c(cc12)C(=O)CCC3 | 0.44 µg/mL (≈ 1.13 µM)
69 | COc1ccc(NC(=O)c2sc3nc4c(cc3c2N)COCC4)cc1 | 3.19 µg/mL (≈ 8.98 µM)
70 | Nc1c(C(=O)Nc2cccc3c2OCCO3)sc2nc3c(cc12)C(=O)CCC3 | 0.12 µg/mL (≈ 0.303 µM)
71 | CC(=O)c1cc2c(N)c(C(=O)Nc3ccncc3)sc2nc1C | 0.45 µg/mL (≈ 1.38 µM)
72 | Cc1ccccc1NC(=O)c1sc2nc(C)c(C(C)O)cc2c1N (stereo not drawn) | 29.5 µg/mL (≈ 86.5 µM)
73 | Nc1c(C(=O)Nc2ccnc3ccccc23)sc2nc3c(cc12)CN(Cc1ccccc1)CC3 | 3.83 µg/mL (≈ 8.23 µM)
74 | Nc1c(C(=O)Nc2cccc3cnccc23)sc2nc3c(cc12)CN(Cc1ccccc1)CC3 | 1.12 µg/mL (≈ 2.41 µM)
75 | Nc1c(C(=O)Nc2cccc3ccncc23)sc2nc3c(cc12)CN(Cc1ccccc1)CC3 | 2.79 µg/mL (≈ 5.99 µM)
76 | Nc1c(C(=O)Nc2cccc3cnccc23)sc2nc3c(cc12)C(=O)CCC3 | 1.67 µg/mL (≈ 4.3 µM)
77 | Nc1c(C(=O)Nc2ccc3c(c2)OCCO3)sc2nc3c(cc12)C(=O)CCC3 | 0.32 µg/mL (≈ 0.809 µM)
78 | CC(=O)c1cc2c(N)c(C(=O)Nc3ccc4c(c3)OCCO4)sc2nc1C | 0.19 µg/mL (≈ 0.496 µM)
79 | Nc1c(C(=O)Nc2ccnc3ccccc23)sc2nc3c(cc12)C(=O)CCC3 | 0.64 µg/mL (≈ 1.65 µM)
80 | Nc1c(C(=O)Nc2cccc3c2OCCO3)sc2nc3c(cc12)CN(Cc1ccccc1)CC3 | 2.1 µg/mL (≈ 4.44 µM)
81 | COc1cccc(NC(=O)c2sc3nc4c(cc3c2N)CN(Cc2ccccc2)CC4)c1C | 1.89 µg/mL (≈ 4.12 µM)
82 | Nc1c(C(=O)Nc2cccc3ccccc23)sc2nc3c(cc12)COCC3 | 4 µg/mL (≈ 10.7 µM)
83 | CC(=O)c1cc2c(N)c(C(=O)Nc3cccc4ncccc34)sc2nc1C | 1.3 µg/mL (≈ 3.45 µM)
84 | Cc1nc2sc(C(=O)Nc3ccccc3)c(N)c2cc1C(C)O (stereo not drawn) | 3.51 µg/mL (≈ 10.7 µM)
85 | Nc1c(C(=O)Nc2cccc3ccncc23)sc2nc3c(cc12)C(=O)CCC3 | 1.94 µg/mL (≈ 4.99 µM)
86 | Cc1nc2sc(C(=O)Nc3cccc4ccncc34)c(N)c2cc1C(C)O (stereo not drawn) | 10.1 µg/mL (≈ 26.6 µM)
87 | Cc1ccccc1NC(=O)c1sc2nc3c(cc2c1N)CN(C)CC3 | 5.61 µg/mL (≈ 15.9 µM)
88 | CC(=O)c1cc2c(N)c(C(=O)Nc3cccc4cccnc34)sc2nc1C | 3 µg/mL (≈ 7.97 µM)

Source: ChEMBL document CHEMBL4706708, “Improving the solubility of anti-proliferative thieno[2,3-b]quinoline-2-carboxamides” (Bioorg Med Chem, 2021)
